The source of these data is ChEMBL document CHEMBL3877328, “Identification of allosteric binding sites for PI3Kα oncogenic mutant specific inhibitor design” (Bioorg Med Chem, 2017).

Where only a bound is given, the exact number is not on record here.

Test [1] has as its target T1, Phosphatidylinositol 4,5-bisphosphate 3-kinase catalytic subunit alpha isoform (Homo sapiens, UniProt P42336). Kind of test: Inhibition of full length PI3Kalpha (unknown origin) assessed as reduction in PIP3 formation at 100 uM using PIP2 as substrate after 45 mins by fluorescence polarization assay relative to control. The essentials:
(§1)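 Wild-type PI3Kα, either full-length or the p110α/niSH2 construct used for crystallography. Protein was co-expressed in Sf9 cells from p110α and p85α (or niSH2) viruses at MOI ratio 3:2, with J-32 in the medium, and harvested at 48 h. Fragments were added from 10% (v/v) DMSO dilutions and screened at 100 μM. Reactions held 10 μM PIP2 and 25 μM ATP, 45 min at room temperature. PIP3 formation was read by fluorescence polarization.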

The target in test [2] is T1, Phosphatidylinositol 4,5-bisphosphate 3-kinase catalytic subunit alpha isoform. In words: Inhibition of full length PI3Kalpha (unknown origin) assessed as reduction in PIP3 formation using PIP2 as substrate after 45 mins by fluorescence polarization assay. In a few lines: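 Wild-type full-length p110α/p85α PI3Kα, baculovirus-expressed in Sf9 cells, purified. Fluorescence polarization kit detecting PIP3 formation. Reaction with 10 μM PIP2 and 25 μM ATP, 45 min at room temperature. Fragments diluted in 10% (v/v) DMSO. Single-point screen at 100 μM; IC50 from dose-response curves over increasing fragment concentrations.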

Test [3] deals with PI3-kinase p110-alpha/p85-alpha (Homo sapiens) (UniProt P27986+P42336). Kind of test: Inhibition of wild type PI3K p110alpha/p85alpha niSH2 (unknown origin) expressed in baculovirus infected sf9 cells assessed as reduction in PIP3 formation at 100 uM using PIP2 as substrate after 45 mins by fluorescence polarization assay relative to control. In a few lines:
as §1

T1 sequence (P42336 whole entry, the tested form may be a part, canonical isoform): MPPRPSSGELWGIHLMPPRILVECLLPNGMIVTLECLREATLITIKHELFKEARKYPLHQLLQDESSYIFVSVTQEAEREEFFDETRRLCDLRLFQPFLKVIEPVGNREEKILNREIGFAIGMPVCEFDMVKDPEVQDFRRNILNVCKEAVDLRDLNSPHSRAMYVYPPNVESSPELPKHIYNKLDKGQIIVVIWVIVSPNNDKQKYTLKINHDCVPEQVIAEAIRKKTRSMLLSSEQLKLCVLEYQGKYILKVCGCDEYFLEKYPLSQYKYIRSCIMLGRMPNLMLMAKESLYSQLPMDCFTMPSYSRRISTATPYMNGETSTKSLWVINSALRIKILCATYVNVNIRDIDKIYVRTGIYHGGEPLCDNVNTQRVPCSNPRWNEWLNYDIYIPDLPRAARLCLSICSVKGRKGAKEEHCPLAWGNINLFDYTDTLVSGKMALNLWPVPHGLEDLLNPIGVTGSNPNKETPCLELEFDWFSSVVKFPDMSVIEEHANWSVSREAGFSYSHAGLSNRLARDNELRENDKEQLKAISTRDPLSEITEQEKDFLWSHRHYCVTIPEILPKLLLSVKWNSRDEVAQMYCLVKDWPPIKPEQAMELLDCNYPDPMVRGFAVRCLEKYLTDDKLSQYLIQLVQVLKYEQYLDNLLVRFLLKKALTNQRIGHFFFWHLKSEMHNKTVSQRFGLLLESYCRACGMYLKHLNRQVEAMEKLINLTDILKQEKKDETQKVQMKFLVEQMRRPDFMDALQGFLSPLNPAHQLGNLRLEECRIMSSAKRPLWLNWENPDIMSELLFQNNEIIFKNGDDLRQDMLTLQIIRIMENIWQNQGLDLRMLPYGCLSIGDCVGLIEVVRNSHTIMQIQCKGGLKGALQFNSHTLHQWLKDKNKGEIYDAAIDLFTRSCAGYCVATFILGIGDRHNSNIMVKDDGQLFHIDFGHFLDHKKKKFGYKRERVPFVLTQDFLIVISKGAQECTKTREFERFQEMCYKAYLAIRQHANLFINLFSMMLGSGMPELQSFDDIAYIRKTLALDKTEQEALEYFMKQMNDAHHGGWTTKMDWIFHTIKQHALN

`Oc1ccccc1O` [CATECHOL]: the inhibition (commonly the change of the read-out against control, counted positive when it falls) in test [1] came out at 87%. Besides, in test [2], the half-maximal inhibitory concentration (IC50) (in general, the concentration that gives 50% inhibition) was found to be 33 µM.
Take `O=C(O)c1ccccc1O`: the inhibition in test [3] and in test [1] was less than 25% each time.
Regarding `Cc1cc2ccccc2[nH]1`, the inhibition in test [3] and in test [1] was less than 25% throughout.
For the compound `Nc1ccc2[nH]c(C(F)(F)F)nc2c1`, the inhibition in test [3] and in test [1] was less than 25% each time.
Regarding `CC1C(=O)CCCC1=O`, the inhibition in test [3] and in test [1] was less than 25% in each case.
For `O=c1[nH]c(=O)c2nccnc2[nH]1`, the inhibition in test [3] and in test [1] was less than 25% throughout.
In the case of `Cc1cc(C)nc(N)c1`, the inhibition in test [3] and in test [1] was less than 25% each time.
For the compound `Cc1c(N)cccc1N`, in test [1], the inhibition stood at 92%. Further, in test [2], the IC50 worked out at 20 µM.
On to `Nc1ccccc1CO`, for which the inhibition in test [3] and in test [1] was less than 25% in each case.
Take `CC(C)(C)OC(=O)N1CCC(N)CC1`: the inhibition in test [3] and in test [1] was less than 25% in each case.
As to `Oc1cccnc1`, the inhibition in test [3] and in test [1] was less than 25% each time.
Consider `COc1ccccc1C(=O)O`, for which the inhibition in test [3] and in test [1] was less than 25% throughout.
Regarding `OC1CCC(O)CC1` (configuration not stated), the inhibition in test [3] and in test [1] was less than 25% each time.
For `N#Cc1cccc(N)c1`, the inhibition in test [3] and in test [1] was less than 25% in each case.
For `Cc1ccnc(N)c1[N+](=O)[O-]`, the inhibition in test [3] and in test [1] was less than 25% throughout.
Take `Cc1cccc(N)n1`: the inhibition in test [3] and in test [1] was less than 25% each time.
On to `Nc1nc2ccccc2[nH]1`, for which the inhibition in test [3] and in test [1] was less than 25% each time.
Turning to `NS(=O)(=O)c1ccccc1Cl`, the inhibition in test [3] and in test [1] was less than 25% throughout.
As for `O=C(O)CCc1ccc(O)cc1`, the inhibition in test [3] and in test [1] was less than 25% each time.
Regarding `O=c1[nH]cc(F)c(=O)[nH]1`, the inhibition in test [3] and in test [1] was less than 25% throughout.
`Nc1ccc2c(c1)CN=N2`: the inhibition in test [3] and in test [1] was less than 25% in each case.
